Measurements of several laboratories.
Lines come from different studies, so protocols differ.
Target: Delta-type opioid receptor (OPRD1, Homo sapiens, UniProt P41143)

Structure (SMILES) | assay | setting | Ki [nM]
Cc1cc(O)cc(C)c1C[C@H](N)C(=O)N1Cc2ccccc2C[C@@H]1C(=O)NCC(=O)NCc1ccccc1 | ligand displacement, radioligand | cell membranes | 3.2
Cc1cc(O)cc(C)c1C[C@H](N)C(=O)N1Cc2ccccc2CC1C(=O)NCC(=O)NC(Cc1ccc(Cl)cc1)C(=O)N(C)CCC[C@@]1(c2ccc(F)cc2)OCc2cc(C#N)ccc21 (stereo in doubt) | cell-free assay |  | 20
C[C@@H](NC(=O)[C@@H](N)Cc1ccc(O)cc1)C(=O)NCC(=O)N[C@H](CC(=O)NNC(=O)C[C@H](Cc1ccccc1)NC(=O)CNC(=O)[C@@H](C)NC(=O)[C@@H](N)Cc1ccc(O)cc1)Cc1ccccc1 | ligand displacement, radioligand |  | 0.72
C[C@@H](NC(=O)[C@@H](N)Cc1ccc(O)cc1)C(=O)NCC(=O)N[C@@H](Cc1ccccc1)C(=O)N(C)CCC[C@@]1(c2ccc(F)cc2)OCc2cc(C#N)ccc21 | cell-free assay |  | 57
Cc1cc(O)cc(C)c1C[C@H](N)C(=O)N1Cc2ccccc2C[C@H]1C(=O)NCC(=O)NC(c1ccccc1)c1ccccc1 | ligand displacement, radioligand | cell membranes | 0.94
Cc1cc(O)cc(C)c1C[C@H](N)C(=O)N[C@H](C)C(=O)NCC(=O)N[C@@H](Cc1ccc(Cl)cc1)C(=O)N(C)CCC[C@@]1(c2ccc(F)cc2)OCc2cc(C#N)ccc21 | cell-free assay |  | 4
CCCCCCCCCCCCCCCC(=O)O | ligand displacement, radioligand | cell membranes | 5100
CCCO[C@@]12Cc3cc(-c4ccccc4)cnc3[C@@H]3Oc4c(O)ccc5c4[C@@]31CCN(CC1CC1)[C@@H]2C5 | ligand displacement, radioligand | cell membranes | 7.48
CN(C)C1(CNC(=O)/N=N/c2ccc(F)cc2)CCCCC1 | cell-free assay |  | 12000
Cc1cc(O)cc(C)c1C[C@H](N)C(=O)N1Cc2ccccc2C[C@H]1C(=O)NCC(=O)NCc1ccc(N)cc1 | ligand displacement, radioligand | cell membranes | 2
CC(=O)Nc1ccccc1-c1cnc2c(c1)C[C@@]1(OCCCc3ccccc3)[C@H]3Cc4ccc(O)c5c4[C@@]1(CCN3CC1CC1)[C@H]2O5 | ligand displacement, radioligand | cell membranes | > 3330
C[N+]1(C)CCC(=C(c2ccccc2)c2ccccc2)CC1 | cell-free assay |  | 14000
